Results reported in ChEMBL document CHEMBL1132294, “Derivatives of the new ring system indolo[1,2-c]benzo[1,2,3]triazine with potent antitumor and antimicrobial activity” (J Med Chem, 1999).
≈ marks a conversion by molar mass, not a printed value.

Key:
5637 = assay: Antitumor activity was evaluated against human bladder carcinoma cell line 5637.; type: functional, cell-based
How it was run: (§1)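 Solid-tumour and KB lines: exponentially growing cells seeded at 5×10⁴ cells/mL, allowed to adhere 16 h, then serial drug dilutions added. Viability by MTT after 4 days. Growth expressed as % of untreated controls, 50% inhibitory concentration by linear regression. Untreated cells undergo at least three rounds of multiplication.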

ACHN = assay: Antitumor activity was evaluated against human renal adenocarcinoma cell line ACHN.; type: functional, cell-based; how it was run: as §1
Aspergillus fumigatus = assay: Antimycotic activity against Aspergillus fumigatus was evaluated as compound minimum inhibitory concentration at which no macroscopic signs of fungal growth were detected.; type: functional
CHO-K1 = assay: Antitumor activity was evaluated against Chinese hamster ovary carcinoma cell line CHO-K1.; type: functional, cell-based; conditions: Cricetulus griseus; how it was run: as §1
CCRF-CEM = assay: Antitumor activity was evaluated against leukemia cell line CCRF-CEM(human acute T lymphoblastic leukemia).; type: functional, cell-based
How it was run: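 Exponentially growing leukemia/lymphoma cells resuspended at 1×10⁵ cells/mL in RPMI with serial drug dilutions. Viability by MTT after 4 days at 37 °C. Mean of at least three experiments.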

Candida albicans = assay: Antimycotic activity against Candida albicans was evaluated as minimum inhibitory concentration of compound at which no macroscopic signs of fungal growth were detected; type: functional
How it was run: (§2)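 Yeast inocula from 30 h Sabouraud dextrose broth cultures at 37 °C, diluted to 5×10³ cells/mL. Dermatophyte inocula from 5-day cultures, homogenized and diluted to 0.05 OD₅₉₀/mL. Inocula added to medium with serial dilutions, incubated at 37 °C, read visually at 2 days (yeast) or 3 days (dermatophytes). Mean of at least three experiments.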

Candida parapsilosis = assay: Antimycotic activity against Candida parapsilosis was evaluated. MIC was defined as compound concentration at which no macroscopic signs of fungal growth were detected.; type: functional; conditions: Lodderomyces parapsilosis; how it was run: as §2
Cryptococcus neoformans = assay: Antimycotic activity against Cryptococcus neoformans was evaluated. MIC was defined as compound concentration at which no macroscopic signs of fungal growth were detected.; type: functional; how it was run: as §2
HeLa = assay: Antitumor activity was evaluated against human cervix carcinoma cell line HeLa.; type: functional, cell-based; how it was run: as §1
IMR-32 = assay: Antitumor activity was evaluated against human neuroblastoma cell line IMR-32.; type: functional, cell-based; how it was run: as §1
L1210 = assay: Antitumor activity was evaluated against leukemia cell line L1210 (mouse leukemia).; type: functional, cell-based
How it was run: (§3)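 Exponentially growing leukemia/lymphoma cells resuspended at 1×10⁵ cells/mL in RPMI with serial drug dilutions. Viability by MTT after 4 days at 37 °C. Concentration giving 50% growth inhibition versus untreated controls found by linear regression. Mean of at least three experiments.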

MOLT-4 = assay: Antitumor activity was evaluated against leukemia cell line MOLT-4(human acute T lymphoblastic leukemia); type: functional, cell-based; how it was run: as §3
MT4 = assay: Antitumor activity was evaluated against leukemia cell line MT-4(human CD4+ T cells expressing the TAT gene of HTLV-1).; type: functional, cell-based; how it was run: as §3
Mycobacterium = assay: Antibacterial activity was evaluated against MAC (Mycobacterium Avium Complex ); type: functional
How it was run: (§4)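 Mycobacterial suspension (turbidity of 1 McFarland standard, 10⁸ CFU/mL) added to Middlebrook 7H9 with 0.5% glycerol, 10% OADC and serial compound dilutions. Incubated at 37 °C, 1 day for M. smegmatis and M. fortuitum, 9 days for MAC. Viable mycobacteria counted by MTT. MIC given as mean of at least three separate experiments.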

[1] = test system: Mycolicibacterium fortuitum; assay: Antibacterial activity was evaluated against Mycobacterium fortuitum.; type: functional; how it was run: as §4
[2] = test system: Mycobacterium tuberculosis; assay: Antibacterial activity was evaluated against Mycobacterium tuberculosis (ATCC); type: functional
How it was run: (§5)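 Broth microdilution in Middlebrook 7H9 with 0.5% glycerol and 10% OADC, containing serial concentrations of compound (diluted in medium from a DMSO solution). Plates were incubated 9 days at 37 °C, and viable bacteria were read by MTT. MIC is the mean of at least three separate experiments.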

[3] = test system: Mycolicibacterium smegmatis; assay: Antibacterial activity was evaluated against Mycobacterium smegmatis; type: functional; how it was run: as §4
Salmonella = assay: Antibacterial activity was evaluated against salmonella.; type: functional
How it was run: (§6)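 Recent clinical isolates grown in nutrient broth, pH 7.2, inoculum 10³ bacterial cells/tube, with serial compound dilutions. […] Mean of at least three separate experiments.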

Streptococcus = assay: Antibacterial activity was evaluated against streptococcus.; type: functional; how it was run: as §6
Staphylococcus = assay: Antibacterial activity was evaluated against staphylococcus; type: functional; how it was run: as §6
Trichophyton benhamiae = assay: Antimycotic activity against Trichophyton mentagrophytes was evaluated. MIC was defined as compound concentration at which no macroscopic signs of fungal growth were detected.; type: functional, Arthroderma benhamiae; how it was run: as §2
WIL2-NS = assay: Antitumor activity was evaluated against lymphoma cell line Wil2-NS (human splenic B lymphoblastoid cells).; type: functional, cell-based; how it was run: as §3
CCRF-SB = assay: Antitumor activity was evaluated against leukemia cell line CCRF-SB(human acute B lymphoblastic leukemia).; type: functional, cell-based; how it was run: as §3
Shigella = assay: Antibacterial activity was evaluated against shigella.; type: functional; how it was run: as §6
[4] = test system: Mycobacterium tuberculosis; assay: Antibacterial activity was evaluated against Mycobacterium tuberculosis (clinical isolate 1104); type: functional; how it was run: as §5
Candida tropicalis = assay: Antimycotic activity against Candida paratropicalis was evaluated. MIC was defined as compound concentration at which no macroscopic signs of fungal growth were detected.; type: functional; how it was run: as §2
HT-29 = assay: Antitumor activity was evaluated against human colon adenocarcinoma cell line HT-29.; type: functional, cell-based; how it was run: as §1

## O=Nc1c2ccccc2n2nnc3cc(Cl)ccc3c12
5637
  IC50: 2.6 µM
ACHN
  IC50: 7.6 µM
Aspergillus fumigatus
  MIC: 6.2 µM (≈ 1.75 µg/mL)
CHO-K1
  IC50: 9.3 µM
CCRF-CEM
  IC50: 1.8 µM
Candida albicans
  MIC: 12 µM (≈ 3.39 µg/mL)
Candida parapsilosis
  MIC: 3 µM (≈ 0.848 µg/mL)
Cryptococcus neoformans
  MIC: 1.6 µM (≈ 0.452 µg/mL)
HeLa
  IC50: 9.2 µM
IMR-32
  IC50: 2.2 µM
L1210
  IC50: 2.4 µM
MOLT-4
  IC50: 1.1 µM
MT4
  IC50: 0.9 µM
Mycobacterium
  MIC: 0.6 µM (≈ 0.17 µg/mL)
[1]
  MIC: > 5 µM
[2]
  MIC: 4.4 µM (≈ 1.24 µg/mL)
[3]
  MIC: > 5 µM
Salmonella
  MIC: > 200 µM
Streptococcus
  MIC: 0.4 µM (≈ 0.113 µg/mL)
Staphylococcus
  MIC: 0.4 µM (≈ 0.113 µg/mL)
Trichophyton benhamiae
  MIC: 50 µM (≈ 14.1 µg/mL)
WIL2-NS
  IC50: 0.8 µM
CCRF-SB
  IC50: 2.8 µM
Shigella
  MIC: > 200 µM
[4]
  MIC: 5.9 µM (≈ 1.67 µg/mL)
Candida tropicalis
  MIC: 25 µM (≈ 7.07 µg/mL)
HT-29
  IC50: 35 µM
